# Active and inactive are the calls of the source.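 Rule for the calls, unless noted: active = GFP response above 150% of the DMSO level; inconclusive = fewer than 70 events counted for a yeast strain; inactive = the rest.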
# What was measured:
# [1] = hit retest on RPL19A-GFP reporter strain – cell-based, S. cerevisiae, flow cytometry, cherry picks, mother/daughter gates, confirmation (AID 2270;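 active = GFP response below 50% of the DMSO control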); conditions: 3 h, at 10 µM, stronger effect = lower value, 100 = same GFP as DMSO wells
# [2] = yeast TOR pathway reporter LAP4-GFP change – cell-based, cherry picks, flow cytometry, mother/daughter gates, confirmation (AID 2271;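 active = GFP response above 150% of the DMSO control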;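 note: ratio of sample to DMSO plate mean so 100% equals DMSO level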); conditions: S. cerevisiae LAP4-GFP strain, 3 h, at 10 µM, stronger effect = higher value, 100 means same as DMSO control
# Procedure, shortened: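 Test system: GFP-fusion yeast strain / Amount: 0.2 OD600 cells / Buffer or medium: SC medium / Dosing: 10 µM single dose / Incubation: compound exposure 3 h at 30 °C, end-over-end rotation / Detection: HT flow cytometry, GFP fluorescence channel / Evaluation: median GFP fluorescence as percent of plate-mean DMSO wells / Control set: DMSO-only negative wells, rapamycin 400 ng/mL positive wells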
# [3] = TOR pathway reporter MEP2-GFP, retest of hits – S. cerevisiae, flow cytometry GFP, cherry picks, confirmation (AID 2272;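 active = GFP response above 150% of the DMSO control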;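 note: ratio of well signal to plate DMSO mean so 100% equals DMSO level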); conditions: S. cerevisiae MEP2-GFP strain, 3 h, at 10 µM, stronger effect = higher value
# [4] = yeast AGP1-GFP fluorescence change, single-dose – cell-based, flow cytometry, S. cerevisiae, cherry picks, confirmation (AID 2273);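 note: median GFP channel fluorescence over the whole cell population gate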; conditions: S. cerevisiae AGP1-GFP strain, 3 h, at 10 µM
# [5] = TOR pathway CIT2 reporter hit retest – S. cerevisiae, GFP fusion, cherry picks, mother/daughter gates, confirmation (AID 2274); conditions: S. cerevisiae CIT2-GFP strain, flow cytometry, 3 h, at 10 µM, stronger effect = higher value
# [6] = measured here: daughter cell gate
# [7] = measured here: mother cell gate
# [8] = measured here: daughter cell gate response
# [9] = measured here: mother cell gate response
SMILES,GFP response vs DMSO [1],"GFP response vs DMSO [1, 6]","GFP response vs DMSO [1, 7]",GFP response relative to DMSO [2],"GFP response relative to DMSO [2, 8]","GFP response relative to DMSO [2, 9]",GFP response vs DMSO [3],"GFP response, % of DMSO [4]","GFP response, % of DMSO [5]","GFP response, % of DMSO [5, 6]","GFP response, % of DMSO [5, 7]"
COc1ccc(NC(=O)COC(=O)c2ccco2)c([N+](=O)[O-])c1,99.5% (inactive),98.5%,96.7%,103% (inactive),99.3%,102%,108% (inactive),98.9% (inactive),99.3% (inactive),92.7%,98%
COc1ccc(-c2[nH]ncc2N=Nc2ccccc2)cc1,96.2% (inactive),94.3%,96.6%,107% (inactive),104%,108%,94.4% (inactive),92.2% (inactive),97.2% (inactive),98.4%,93.7%
COC(=O)c1ccc(Cn2cc(/C=C\[N+](=O)[O-])c3ccccc32)o1,103% (inactive),104%,102%,122% (inactive),115%,127%,106% (inactive),98.2% (inactive),96.4% (inactive),100%,92.1%
O=S(=O)(c1cccc(C(F)(F)F)c1)c1ccc(O)cn1,98.8% (inactive),99.4%,98.5%,96.7% (inactive),99.2%,95.1%,100% (inactive),94.7% (inactive),104% (inactive),106%,103%
COc1cc(-c2noc(-c3cccc(Cl)c3)n2)cc(OC)c1OC,96.2% (inactive),97%,95.8%,90.6% (inactive),88.2%,91.3%,103% (inactive),99.5% (inactive),101% (inactive),101%,103%
COc1ccccc1OC(C)C(=O)Nc1ccccc1C(=O)NCC1CCCO1 (centres undefined),97% (inactive),95.2%,97.2%,97.7% (inactive),97.9%,97.5%,99.5% (inactive),103% (inactive),97.8% (inactive),98.3%,96.8%
Cc1cc(C)c(C(=O)COC(=O)c2ccc([N+](=O)[O-])o2)cc1C,100% (inactive),102%,98.2%,102% (inactive),102%,104%,101% (inactive),105% (inactive),100% (inactive),101%,97.1%
COc1cc(NC(=O)c2oc3ccccc3c2C)ccc1NC(=O)c1ccco1,98% (inactive),97.8%,98.4%,97.7% (inactive),99%,100%,110% (inactive),102% (inactive),98.6% (inactive),97.6%,99.3%
N#C/C(=C\c1c(N2CCCCCC2)nc2ccccn2c1=O)C(=O)NC1CCS(=O)(=O)C1 (centres undefined),99.9% (inactive),101%,99.7%,105% (inactive),107%,103%,116% (inactive),98.7% (inactive),109% (inactive),111%,108%
COc1ccccc1N=Nc1ccc(O)c2ncccc12,104% (inactive),101%,101%,235% (active),203%,223%,132% (inactive),115% (inactive),158% (active),126%,161%
Cc1oc2c(CN3CCCC(C)C3)c(O)ccc2c(=O)c1-c1ccccc1 (centres undefined),102% (inactive),102%,104%,143% (inactive),151%,141%,141% (inactive),107% (inactive),147% (inactive),152%,143%
Cn1c(=O)c(C(=O)NC2CCCCCCC2)c(O)c2ccccc21,101% (inactive),102%,103%,93.8% (inactive),94.1%,96.2%,95.7% (inactive),98.9% (inactive),107% (inactive),105%,111%
COc1ccc2c(/C=C/c3cc[n+](C)cc3)c[nH]c2c1,102% (inactive),106%,101%,144% (inactive),152%,143%,199% (active),100% (inactive),161% (active),169%,157%
CC(C)C(=O)NC(c1cccs1)c1cc([N+](=O)[O-])c2cccnc2c1O (centres undefined),95.8% (inactive),95.2%,95.8%,101% (inactive),99.1%,99.4%,94.7% (inactive),101% (inactive),98.8% (inactive),101%,99.3%
C/C(=N/NS(=O)(=O)c1ccccc1)c1ccc(NC(=O)C(F)(F)F)cc1,102% (inactive),103%,103%,94.2% (inactive),95%,94.6%,99.5% (inactive),91% (inactive),95% (inactive),96.4%,93.3%
O=[N+]([O-])c1ccc(N=Nc2c(Cl)cc(O)cc2Cl)cc1,91.9% (inactive),84.8%,85.2%,252% (active),150%,230%,112% (inactive),91.4% (inactive),96.4% (inactive),96.4%,82.8%
COc1ccc(CCNc2nc(-c3sc(C)nc3C)cs2)cc1OC,96.6% (inactive),97.6%,95.4%,106% (inactive),104%,105%,102% (inactive),93.7% (inactive),101% (inactive),103%,99.7%

SMILES,GFP response vs DMSO [1],"GFP response vs DMSO [1, 6]","GFP response vs DMSO [1, 7]",GFP response relative to DMSO [2],"GFP response relative to DMSO [2, 8]","GFP response relative to DMSO [2, 9]",GFP response vs DMSO [3],"GFP response, % of DMSO [4]","GFP response, % of DMSO [5]","GFP response, % of DMSO [5, 6]","GFP response, % of DMSO [5, 7]"
O=C(c1ccc(OCC2CCCO2)cc1)N1CCN(c2ccccc2)CC1 (centres undefined),98.7% (inactive),98.4%,98.4%,104% (inactive),102%,105%,103% (inactive),102% (inactive),100% (inactive),101%,100%
Clc1cnc(N/N=C/c2cccs2)c(Cl)c1,105% (inactive),100%,103%,178% (active),158%,172%,126% (inactive),98.2% (inactive),103% (inactive),110%,97.1%
O=C(O)c1ccc(N/N=C/C(Br)=C/c2ccccc2)cc1,98.4% (inactive),97%,96.7%,131% (inactive),130%,130%,97.5% (inactive),94.7% (inactive),90.7% (inactive),92.7%,85.1%
CCCCOC(=O)C1CCC[C@@H](C)N1 (some centres undefined),101% (inactive),102%,100%,98.9% (inactive),101%,99.5%,103% (inactive),102% (inactive),100% (inactive),101%,100%
COC(=O)c1ccccc1OCC(=O)NC1CCCCC1,88.9% (inactive),83.8%,92.2%,135% (inactive),126%,145%,89.9% (inactive),91.7% (inactive),84.1% (inactive),80.7%,85.5%
COC(=O)c1ccccc1Sc1ncnc2onc(C)c12,101% (inactive),100%,101%,111% (inactive),106%,112%,120% (inactive),93.2% (inactive),108% (inactive),106%,107%
COc1ccccc1CNc1nc(S(=O)(=O)c2ccccc2)c(Cl)s1,97.3% (inactive),97.8%,96.5%,108% (inactive),104%,109%,95.2% (inactive),105% (inactive),97.2% (inactive),97.6%,97.1%
CC1=C(C)/C(=N\OS(=O)(=O)c2ccccc2)C=CC1=O,99.1% (inactive),98.8%,91.2%,250% (active),196%,236%,112% (inactive),93.4% (inactive),105% (inactive),111%,95.6%
Cc1ccc(N(C(=O)CNC(=O)c2ccco2)C(C(=O)NC2CCCC2)c2cccnc2)cc1C (centres undefined),104% (inactive),100%,108%,95.7% (inactive),95.9%,95.2%,99% (inactive),105% (inactive),102% (inactive),99.2%,102%
Cc1ccc(N2C3=C(C(=O)CC(C)(C)C3)C(c3cn(C)nc3C)C3=C2CC(C)(C)CC3=O)cc1,105% (inactive),102%,104%,119% (inactive),122%,117%,131% (inactive),103% (inactive),134% (inactive),132%,132%
COc1cccc(-c2nnc(NC(=O)c3ccc(S(=O)(=O)N4CC(C)OC(C)C4)cc3)o2)c1 (centres undefined),103% (inactive),103%,102%,95.7% (inactive),94.2%,96.2%,109% (inactive),100% (inactive),100% (inactive),97.4%,99.3%
Cn1cc([N+](=O)[O-])c(C(=O)Nc2nc(-c3ccc(Cl)cc3)cs2)n1,97.8% (inactive),97%,96.5%,102% (inactive),97.5%,102%,106% (inactive),95.5% (inactive),100% (inactive),97.6%,99.3%
COc1ccc(Cc2nnc(NC(=O)c3ccccc3F)s2)cc1,97.6% (inactive),96.4%,98.5%,101% (inactive),105%,101%,100% (inactive),98.3% (inactive),100% (inactive),99.7%,97.7%
COc1ccc(COC(=O)c2n[nH]c3ccccc23)cc1F,98.4% (inactive),96.7%,98.2%,97.4% (inactive),98.7%,99.3%,102% (inactive),95% (inactive),106% (inactive),108%,104%
O=C(N=Nc1c(O)[nH]c2ccccc12)c1ccco1,98.2% (inactive),98.6%,97.8%,99.8% (inactive),98.2%,102%,98.8% (inactive),100% (inactive),103% (inactive),102%,102%
COc1ccc(/C=C/C(=O)c2ccc(OC)cc2O)cc1,99.9% (inactive),100%,99.3%,98.8% (inactive),99.3%,100%,104% (inactive),100% (inactive),102% (inactive),102%,100%
CCOC(=O)CNc1c(-c2ccccc2)nc2ccc(Cl)cn12,96% (inactive),97.8%,96.4%,109% (inactive),105%,114%,97.5% (inactive),98% (inactive),95% (inactive),98.3%,93.3%

# — PubChem BioAssay
